SR-BI DiI-HDL act: activators of SR-BI mediated HDL lipid uptake | CHO ldlA[mSR-BI] cells, DiI-HDL uptake fluorescence, 3 h; 100 = double the neutral-control signal | activation, % at 12.5 µM | 0.096% of 320,000 active;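 active = mean replicate activation of at least 60% and every replicate at or above 60%; inconclusive = mean or all-replicate condition met, but not both; inactive = mean below 60% and not all replicates reaching 60%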
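Test system: SR-BI-overexpressing, LDLR-lacking CHO cells; Medium: Ham's F12 with 0.5% BSA, HEPES 25 mM, pH 7.4; Schedule: 3 h, 37 °C; Technique: bottom-read fluorescence, 550/595 nm.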
dFosB act-1: enhances mouse delta FosB homodimer DNA binding | P13346 | purified delta FosB, TAMRA-CDK5 oligo fluorescence polarization; percent of positive-control signal above neutral wells | activation, % at 25 µM | 0.99% of 340,000 active | AID 493131;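 active = mean activation above about 17%, with every replicate also reaching it, limit read from the data, passing the limit was not always enough; inconclusive = only one of the two conditions met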
S100A4 MyoIIA: inhibitors of human S100A4 binding to myosin IIA peptide | S100A4/TAMRA-MyoIIA peptide fluorescence polarization | inhibition, % at 10.7 µM | 0.14% of 360,000 active | P26447;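 active = mean inhibition of at least 70% across replicates, with every replicate also reaching that level; inconclusive = mean inhibition reaches 70% but some replicates fall short; inactive = mean inhibition below 70%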
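Test system: S100A4 monomer protein. Medium: HEPES buffer with Ca2+, pH 7.2. Reagent: fluorescent myosin IIA peptide, 5 nM. Compound dosing: single-point compound testing. Timing: 5 min between mix addition and reading. Benchmarks: DMSO neutral and TFP positive wells.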
PvdQ inh: P. aeruginosa PvdQ acylase inhibition | 0.063% of 340,000 active | purified PvdQ acylase, fluorescence plate reader | inhibition, % at 10 µM; in the data active = inhibition above about 30%, passing the limit was not always enough; inconclusive = no clear call, values can overlap the other calls
SR-BI HDL uptake: inhibitors of mouse SR-BI mediated HDL lipid uptake; Q61009; ldlA[mSR-BI] CHO cells, DiI-HDL uptake fluorescence, 3 h; inhibition, % at 12.5 µM; 0.96% of 320,000 active;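 active = mean replicate inhibition of at least 70% and a set share of replicates each scoring 70 or more; inconclusive = meets just one of the two criteria; inactive = fails both criteria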
RAD54 branch: blocks human RAD54 Holliday junction branch migration. inhibition, % at 10.4 µM. AID 602329. FAM/BHQ fluorescence. 0.14% of 360,000 active;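 active = mean normalized replicate activity at least 40 and at least half of replicates scoring 40 or more; inconclusive = only one of the two criteria met; inactive = mean below 40 and under half of replicates reaching 40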;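 also: inhibitors cause a drop in the FAM fluorescence signal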
Target sequence (Q92698 whole entry, looked up): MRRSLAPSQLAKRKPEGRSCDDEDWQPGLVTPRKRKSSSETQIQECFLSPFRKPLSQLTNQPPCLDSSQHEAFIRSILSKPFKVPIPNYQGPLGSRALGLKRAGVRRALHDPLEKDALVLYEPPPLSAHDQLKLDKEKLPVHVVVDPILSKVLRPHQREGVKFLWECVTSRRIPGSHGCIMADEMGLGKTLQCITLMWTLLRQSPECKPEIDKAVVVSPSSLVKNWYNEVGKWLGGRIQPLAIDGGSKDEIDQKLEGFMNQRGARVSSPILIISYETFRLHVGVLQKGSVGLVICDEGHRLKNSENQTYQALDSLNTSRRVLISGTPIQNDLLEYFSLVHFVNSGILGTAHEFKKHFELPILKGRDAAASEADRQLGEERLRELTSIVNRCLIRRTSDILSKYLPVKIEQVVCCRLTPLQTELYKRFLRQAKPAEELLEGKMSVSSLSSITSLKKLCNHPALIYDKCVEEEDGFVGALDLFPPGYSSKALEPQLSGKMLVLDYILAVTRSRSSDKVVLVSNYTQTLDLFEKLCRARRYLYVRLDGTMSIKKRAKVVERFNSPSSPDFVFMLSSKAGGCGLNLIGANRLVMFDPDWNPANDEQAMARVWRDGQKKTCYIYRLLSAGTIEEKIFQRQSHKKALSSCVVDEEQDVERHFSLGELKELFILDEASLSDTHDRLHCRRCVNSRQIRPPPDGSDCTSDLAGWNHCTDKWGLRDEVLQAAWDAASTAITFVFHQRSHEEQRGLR
dFosB act-2: activators of mouse delta FosB homodimer DNA binding | shares compounds with dFosB act-1 | purified delta FosB, TAMRA-CDK5 oligo fluorescence polarization; normalised: neutral wells 0, positive control 100 | activation, % at 24.9 µM | 2,400 tested, under 10 active | AID 588690;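 active = highest replicate activation at or above 34% and every replicate reaching that threshold; inconclusive = meets only one of the two criteria; inactive = meets neither criterion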;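 also: higher polarization means more probe DNA bound by delta FosB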
Numbers stand for hits; i = inactive; ? = inconclusive; nt = not tested or not shown. Hits are enriched below; roughly 1.6% of the tested compounds scored in any of these assays.

SMILES	SR-BI DiI-HDL act	dFosB act-1	S100A4 MyoIIA	PvdQ inh	SR-BI HDL uptake	RAD54 branch	dFosB act-2
COc1ccc(N2CCc3c(C)nc4c(OC)cc(OC)cc4c32)cc1	i	38	i	i	i	nt	i
CCOc1ccccc1-c1nc(-c2ccc(NC(=O)Cc3ccc(OC)cc3)cc2)no1	i	25	nt	i	99	i	i
Cc1ccc(NC(=O)Cn2nc(-c3ccco3)ccc2=O)cc1Cl	i	77.7	i	i	i	i	i
CN(C)S(=O)(=O)c1ccc(S(=O)(=O)NCc2ccc3c(c2)OCO3)cc1	i	36.4	i	i	i	i	i
CC(=O)Nc1c(NC(=O)CC#N)[nH]c2c(c1=O)c(=O)n(C)c(=O)n2C	i	i	nt	i	i	nt	nt
CO[C@H]1CN(C)C(=O)c2cc(NC(=O)Nc3ccccc3)ccc2OC[C@H](C)N(C(=O)CC2CC2)C[C@@H]1C	nt	nt	i	nt	nt	i	nt
O=C(COC(=O)CNS(=O)(=O)/C=C/c1ccccc1)Nc1cccc2ccccc12	i	26.8	nt	i	i	nt	i
O=C(COC(=O)/C=C/c1cccc(F)c1)Nc1ccc2[nH]c(=O)[nH]c2c1	i	i	i	i	i	i	nt
Cc1ccc(/C=N/NC(=O)c2nnn(-c3nonc3N)c2-c2cccs2)cc1	i	i	i	i	i	i	nt
O=C(CCn1c(=O)c2cccn2c2cccnc21)NCc1cccc(Cl)c1	i	21	i	i	i	i	i
CN(C)CCCN(C(=O)c1cc(-c2cccs2)nc2ccccc12)c1nc2ccc(F)cc2s1	i	28	i	i	i	i	i
COc1cc2nc(NC(=O)c3ccccc3)[nH]c(=O)c2cc1OC	i	i	nt	i	i	i	nt
O=c1c(C(c2ccc(O)cc2)c2c(O)nc3n(c2=O)CCS3)c(O)nc2n1CCS2	i	i	nt	i	i	nt	nt
CC(=O)Nc1ccc(SCC(=O)c2c(N)n(Cc3ccccc3)c(=O)n(C)c2=O)cc1	i	17.0	i	i	i	i	i
NC(=O)c1ccc(NC(=O)COC(=O)c2cc3ccccc3cc2O)cc1	i	36.1	i	i	i	i	i
O=C(C[C@H]1CC[C@H](NC(=O)c2ccncc2)[C@H](CO)O1)Nc1ccc(-c2ccccc2)cc1	nt	nt	i	nt	nt	nt	nt
CCc1ccc(NC(=O)Cn2nnc(C(=O)NCCc3ccc(OC)c(OC)c3)c2N)cc1	i	83	i	i	i	i	i
CC(C)NC(=O)N1C[C@H]2[C@@H](c3ccccc31)[C@@H](CO)N2C(=O)c1ccc(F)cc1	nt	nt	i	nt	nt	i	nt
CSc1ccc(/C=C/C(=O)OCC(=O)c2ccc[nH]2)cc1	i	22	i	i	i	i	i
Cc1nn(Cc2c(Cl)cccc2Cl)c(C)c1NC(=O)c1sc2ccccc2c1Cl	i	40	nt	i	i	i	i
CCNC(=O)C[C@@H]1CC[C@H]2[C@@H](COc3ccc(NC(=O)c4cccc(C(F)(F)F)c4)cc3C(=O)N2C)O1	nt	nt	nt	nt	nt	i	nt
CCc1cc(=O)oc2cc3occ(C)c3cc12	i	i	nt	i	i	i	nt
O=C(Nc1nccs1)c1ccc(-c2cccc([N+](=O)[O-])c2)o1	i	26	i	i	i	i	i
C[C@@H]1CN([C@H](C)CO)C(=O)c2cc(C#Cc3cccnc3)cnc2O[C@H]1CN(C)C	nt	nt	i	nt	nt	i	nt
CC(C)NC(=O)N[C@@H]1C=C[C@@H](CC(=O)N2CCCCC2)O[C@H]1CO	nt	nt	i	nt	nt	i	nt
CNC(=O)C[C@@H]1CC[C@H]2[C@@H](COC[C@@H](O)CN2Cc2ccc(Cl)c(Cl)c2)O1	nt	nt	nt	nt	nt	i	nt
O=C(Nc1ccc(CN2CCOCC2)cc1)c1ccc(-c2cc(Cl)ccc2Cl)o1	i	26	nt	i	i	i	i
CCC(=O)Nc1ccc(Cl)c(NC(=S)NC(=O)COc2ccccc2)c1	i	35	i	i	i	nt	?
CC(=O)Nc1ccc(NC(=O)c2cc(=O)c3cc(C)cc(C)c3o2)cc1	i	i	i	i	i	i	nt
